Published values pooled from the literature.
Protocols differ between the studies behind these lines.
Target: Serine/threonine-protein kinase LATS2 (LATS2, Homo sapiens, UniProt Q9NRM7)
One construct used (Q9NRM7 1-1088): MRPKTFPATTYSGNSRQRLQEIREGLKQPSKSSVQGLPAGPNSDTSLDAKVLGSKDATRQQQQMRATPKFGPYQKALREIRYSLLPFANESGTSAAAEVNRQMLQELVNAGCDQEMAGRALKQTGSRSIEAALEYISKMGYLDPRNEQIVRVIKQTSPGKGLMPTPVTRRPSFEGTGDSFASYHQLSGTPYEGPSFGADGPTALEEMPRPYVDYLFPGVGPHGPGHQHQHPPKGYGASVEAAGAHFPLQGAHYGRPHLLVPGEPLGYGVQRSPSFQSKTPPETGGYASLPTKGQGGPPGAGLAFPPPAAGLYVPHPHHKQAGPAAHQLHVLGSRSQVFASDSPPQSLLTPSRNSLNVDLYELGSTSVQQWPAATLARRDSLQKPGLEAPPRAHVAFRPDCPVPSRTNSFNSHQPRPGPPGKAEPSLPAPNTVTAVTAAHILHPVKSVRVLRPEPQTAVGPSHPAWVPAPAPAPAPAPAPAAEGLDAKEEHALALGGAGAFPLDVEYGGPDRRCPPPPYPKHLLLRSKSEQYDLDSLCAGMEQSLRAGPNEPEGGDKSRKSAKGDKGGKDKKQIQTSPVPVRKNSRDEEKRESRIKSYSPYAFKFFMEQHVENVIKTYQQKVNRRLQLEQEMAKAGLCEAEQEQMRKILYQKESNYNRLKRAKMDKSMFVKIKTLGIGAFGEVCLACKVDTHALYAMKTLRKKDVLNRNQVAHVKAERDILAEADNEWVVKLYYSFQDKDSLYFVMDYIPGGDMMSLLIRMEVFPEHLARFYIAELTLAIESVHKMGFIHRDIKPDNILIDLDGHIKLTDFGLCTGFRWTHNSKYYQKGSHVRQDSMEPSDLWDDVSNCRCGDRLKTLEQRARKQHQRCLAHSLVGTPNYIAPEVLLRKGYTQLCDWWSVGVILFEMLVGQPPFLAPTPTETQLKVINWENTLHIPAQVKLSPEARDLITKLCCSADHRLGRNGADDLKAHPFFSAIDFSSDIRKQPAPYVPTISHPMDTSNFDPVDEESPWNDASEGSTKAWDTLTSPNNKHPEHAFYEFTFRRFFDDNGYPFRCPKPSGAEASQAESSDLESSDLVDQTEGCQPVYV

COc1ccnn2ncc(-c3ccnc(N(C)C)n3)c12  remaining binding (binding; 1 µM): 100%
O=C(c1ccc(Nc2ncc(Cl)c(-c3cc4ccccc4s3)n2)cc1)N1CCC(N2CCCC2)CC1  remaining binding (binding, competition with immobilised ligand; 1 µM): 15%
C[C@H](c1ccc(F)cc1)N(Cc1cccc(C(=O)O)c1)C(=O)c1cnc2ccccc2c1  remaining binding (cell-free assay, competition with immobilised ligand; 1 µM): 64%
COc1cnc(Nc2cccc(S(N)(=O)=O)c2)nc1N1CCN(c2ccccc2)CC1  remaining binding (binding, competition with immobilised ligand; 1 µM): 74%
CN(C)CC#Cc1ccc(OCCCc2sc(N3CCc4cccc(C(=O)Nc5nc6ccccc6s5)c4C3)nc2C(=O)O)c(F)c1  remaining binding (cell-free assay, competition with immobilised ligand; 1 µM): 95%
O=C(c1ccc(Nc2nccc(-c3cc4ccccc4s3)n2)cc1)N1CCC(N2CCCC2)CC1  remaining binding (binding, competition with immobilised ligand; 1 µM): 72%
CN(CCCC(F)(F)F)c1nccc(-c2cnn3ncccc23)n1  remaining binding (binding; 1 µM): 100%
COc1cnc(Nc2cccc(S(N)(=O)=O)c2)nc1N1CCN(c2ccccc2)C(=O)C1  remaining binding (binding, competition with immobilised ligand; 1 µM): 100%
CCCCN(CCCC)C(=O)CN1C[C@@H](c2cc(OC)c3c(c2)OCO3)[C@H](C(=O)O)[C@H]1CC(C)(C)CCC  remaining binding (cell-free assay, competition with immobilised ligand; 1 µM): 100%
C[C@H]1CCN(c2nccc(-c3cnn4ncccc34)n2)C1  remaining binding (binding; 1 µM): 83%
Nc1ncc2c(n1)-c1c([nH]c3ccc(C#CC4CC4)cc13)CCCC2  remaining binding (binding, competition with immobilised ligand; 1 µM): 91%
COc1cc(-c2cn(C3CCc4ccccc4N(CC(F)(F)F)C3=O)nn2)ccc1-n1ccc(C)n1 (centres unmarked)  remaining binding (cell-free assay, competition with immobilised ligand; 1 µM): 69%
CCN1CCN(Cc2ccc(C(=O)Nc3ccc(C)c(Oc4ccc5c(c4)CC(=O)N5)c3)cc2C(F)(F)F)CC1  remaining binding (binding, competition with immobilised ligand; 1 µM): 100%
CN(c1nccc(-c2cnn3ncccc23)n1)C1CC1  remaining binding (binding; 1 µM): 100%
O=C(NCCCN1CCOCC1)c1ccc(Nc2nccc(-c3cc4ccccc4s3)n2)cc1  remaining binding (binding, competition with immobilised ligand; 1 µM): 100%
O=C(Nc1c[nH]nc1C(=O)NC1CCNCC1)c1cc(F)cc(F)c1  remaining binding (binding, competition with immobilised ligand; 1 µM): 94%
Cn1nc(C(=O)NCc2ccc(C(=O)O)cc2)cc1-c1ccc2[nH]ccc2c1  remaining binding (cell-free assay, competition with immobilised ligand; 0.1 µM): 100%
N[C@H]1CCN(c2nccc(-c3cnn4ncccc34)n2)C1  remaining binding (binding; 1 µM): 74%
Cc1nccc(COC(=O)N2C[C@@H]3[C@@H](CNC(=O)c4ccc5[nH]nnc5c4)[C@@H]3C2)n1  remaining binding (cell-free assay, competition with immobilised ligand; 1 µM): 97%
CN(C)c1nccc(-c2cnn3ncccc23)n1  remaining binding (binding; 1 µM): 64%
